In ChEMBL document CHEMBL4321796, “Proteolysis Targeting Chimeras for the Selective Degradation of Mcl-1/Bcl-2 Derived from Nonselective Target Binding Ligands” (J Med Chem, 2019):
Calls of active or inactive are those of the source. The calls are words filed in the database; no cut-off is given here.

Experiments:
[1] = target: T1, Protein cereblon/Apoptosis regulator Bcl-2 (Homo sapiens, UniProt P10415+Q96SW2); test: Induction of CRBN-mediated Bcl-2 degradation in human HeLa cells assessed as relative abundance at 10 uM measured at 2 hrs by Western blot analysis (reference value: 1); format: cell-based
T1 sequence (P10415 whole entry, looked up): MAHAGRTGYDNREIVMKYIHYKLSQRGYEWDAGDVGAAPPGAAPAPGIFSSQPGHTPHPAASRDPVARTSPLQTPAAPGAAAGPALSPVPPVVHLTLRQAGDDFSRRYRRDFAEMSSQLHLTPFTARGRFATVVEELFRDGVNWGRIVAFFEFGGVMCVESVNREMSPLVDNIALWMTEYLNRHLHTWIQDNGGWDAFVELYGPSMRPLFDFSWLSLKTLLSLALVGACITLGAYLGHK
T1 sequence (Q96SW2 whole entry, looked up): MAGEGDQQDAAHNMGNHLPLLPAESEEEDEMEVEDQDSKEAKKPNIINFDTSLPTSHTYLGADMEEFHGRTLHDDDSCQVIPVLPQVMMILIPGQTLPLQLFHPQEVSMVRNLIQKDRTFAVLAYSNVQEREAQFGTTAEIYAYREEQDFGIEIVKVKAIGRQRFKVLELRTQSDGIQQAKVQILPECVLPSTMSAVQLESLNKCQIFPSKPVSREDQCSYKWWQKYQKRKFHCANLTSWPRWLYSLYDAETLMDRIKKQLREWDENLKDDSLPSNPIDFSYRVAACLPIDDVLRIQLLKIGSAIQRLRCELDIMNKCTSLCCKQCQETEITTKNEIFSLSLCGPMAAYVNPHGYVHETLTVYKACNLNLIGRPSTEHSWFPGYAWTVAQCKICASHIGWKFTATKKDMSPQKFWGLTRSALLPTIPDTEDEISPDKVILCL
Summary of the method: (§1)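 HeLa cells in DMEM with 10% FBS, exposed to 10 µM compound over a 0–24 h time course. Mcl-1 and Bcl-2 detected by immunoblot (NP-40 lysis, BCA-equalized SDS-PAGE, PVDF, ECL) and quantified relative to DMSO control; mean ± s.d., n=3 independent samples.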

[2] = target: T2, Protein cereblon/Induced myeloid leukemia cell differentiation protein Mcl-1 (Homo sapiens, UniProt Q07820+Q96SW2); test: Induction of CRBN-mediated Mcl-1 degradation in human HeLa cells assessed as relative abundance at 0.3 uM after 12 hrs by Western blot analysis (reference value: 1); format: cell-based
T2 sequence (Q07820 whole entry, looked up): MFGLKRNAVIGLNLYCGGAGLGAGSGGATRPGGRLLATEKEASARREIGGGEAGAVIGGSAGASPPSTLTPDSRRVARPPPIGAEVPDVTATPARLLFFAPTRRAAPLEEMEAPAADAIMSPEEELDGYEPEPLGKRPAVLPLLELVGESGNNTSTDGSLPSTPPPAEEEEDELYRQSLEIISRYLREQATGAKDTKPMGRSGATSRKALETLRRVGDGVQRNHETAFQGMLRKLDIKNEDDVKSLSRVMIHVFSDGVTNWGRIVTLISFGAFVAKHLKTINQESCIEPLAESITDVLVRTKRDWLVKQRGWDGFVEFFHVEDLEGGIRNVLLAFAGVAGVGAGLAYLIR
T2 sequence (Q96SW2 whole entry, looked up): as the sequence (Q96SW2 whole entry, looked up) above

[3] = target: T1, Protein cereblon/Apoptosis regulator Bcl-2; test: Induction of CRBN-mediated Bcl-2 degradation in human HeLa cells assessed as relative abundance at 1 uM after 12 hrs by Western blot analysis (reference value: 1); format: cell-based
[4] = target: T1, Protein cereblon/Apoptosis regulator Bcl-2; test: Induction of CRBN-mediated Bcl-2 degradation in human HeLa cells assessed as relative abundance at 10 uM measured at 8 hrs by Western blot analysis (reference value: 1); format: cell-based; summary of the method: as §1
[5] = target: T1, Protein cereblon/Apoptosis regulator Bcl-2; test: Induction of CRBN-mediated Bcl-2 degradation in human HeLa cells assessed as relative abundance at 0.3 uM after 12 hrs by Western blot analysis (reference value: 1); format: cell-based
[6] = target: T2, Protein cereblon/Induced myeloid leukemia cell differentiation protein Mcl-1; test: Induction of CRBN-mediated Mcl-1 degradation in human HeLa cells assessed as relative abundance at 3 uM after 12 hrs by Western blot analysis (reference value: 1); format: cell-based
[7] = target: T2, Protein cereblon/Induced myeloid leukemia cell differentiation protein Mcl-1; test: Induction of CRBN-mediated Mcl-1 degradation in human HeLa cells assessed as relative abundance at 0.1 uM after 12 hrs by Western blot analysis (reference value: 1); format: cell-based
[8] = target: T2, Protein cereblon/Induced myeloid leukemia cell differentiation protein Mcl-1; test: Induction of CRBN-mediated Mcl-1 degradation in human HeLa cells at 10 uM by Western blot analysis; format: cell-based; conditions: TDE = time-dependent effect
[9] = target: T2, Protein cereblon/Induced myeloid leukemia cell differentiation protein Mcl-1; test: Induction of CRBN-mediated Mcl-1 degradation in human HeLa cells after 12 hrs by Western blot analysis; format: cell-based
[10] = target: T2, Protein cereblon/Induced myeloid leukemia cell differentiation protein Mcl-1; test: Induction of CRBN-mediated Mcl-1 degradation in human K562 cells incubated for 12 hrs by Western blot analysis; format: cell-based
Summary of the method: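 K562 cells kept in RPMI1640 with 10% FBS at 37 °C, 5% CO2. After compound treatment, cells lysed in NP-40 buffer with protease inhibitors. Equal protein run on SDS-PAGE, then immunoblotted; protein levels quantified from the blots.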

[11] = target: T1, Protein cereblon/Apoptosis regulator Bcl-2; test: Induction of CRBN-mediated Bcl-2 degradation in human HeLa cells assessed as reduction in Bcl-2 level at 10 uM after 12 hrs by Western blot analysis; format: cell-based
[12] = target: T2, Protein cereblon/Induced myeloid leukemia cell differentiation protein Mcl-1; test: Protac activity at CRBN/Mcl-1 in human HeLa cell lysates assessed as ternary complex formation by Western blot analysis based pull-down assay; format: subcellular; conditions: Lysate
Summary of the method: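 HeLa lysate (25×10^6 cells, 1% Triton X-100 IP buffer), 1 mg total protein, incubated overnight with 1 µg CRBN antibody across a compound concentration gradient. Capture on protein A+G agarose, three Triton washes, boiled in loading buffer. Mcl-1, Bcl-2 and CRBN detected by immunoblotting. n=3 independent samples.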

[13] = target: T2, Protein cereblon/Induced myeloid leukemia cell differentiation protein Mcl-1; test: Induction of CRBN-mediated Mcl-1 degradation in human HeLa cells assessed as relative abundance at 1 uM after 12 hrs by Western blot analysis (reference value: 1); format: cell-based
[14] = target: T2, Protein cereblon/Induced myeloid leukemia cell differentiation protein Mcl-1; test: Induction of CRBN-mediated Mcl-1 degradation in human HeLa cells at 10 uM pretreated with proteasome inhibitor MG-132 followed by compound addition by Western blot analysis; format: cell-based
[15] = target: T2, Protein cereblon/Induced myeloid leukemia cell differentiation protein Mcl-1; test: Induction of CRBN-mediated Mcl-1 degradation in human HeLa cells at 10 uM pretreated with Bcl-2 inhibitor Nap-1 followed by compound addition by Western blot analysis; format: cell-based
[16] = target: T2, Protein cereblon/Induced myeloid leukemia cell differentiation protein Mcl-1; test: Induction of CRBN-mediated Mcl-1 degradation in human HeLa cells assessed as relative abundance at 10 uM after 12 hrs by Western blot analysis (reference value: 1); format: cell-based
[17] = target: Apoptosis regulator Bcl-2 (Homo sapiens, UniProt P10415); test: Inhibition of biotinylated Bim peptide (81 to 106 residues) binding to His-tagged human Bcl-2 expressed in Escherichia coli BL21 (DE3) cells preincubated for 1 hr followed by biotinylated Bim peptide addition measured after 2 hrs by ELISA
Chain of Apoptosis regulator Bcl-2 (P10415 whole entry, the tested form may be a part): as the sequence (P10415 whole entry, looked up) above
Summary of the method: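 Inhibitor serially diluted (100–0.1 µM) from 10 mM DMSO stock, preincubated 1 h with 200 nM His-tagged protein in PBS (final DMSO 4%), then added 2 h to streptavidin plates holding biotin-Bim (plated at 0.09 mg/mL). Incubations at 4 °C. Detection with HRP anti-His, TMB 30 min, H2SO4 stop, A450. IC50 averaged from three independent experiments, with SD.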

[18] = target: T2, Protein cereblon/Induced myeloid leukemia cell differentiation protein Mcl-1; test: Induction of CRBN-mediated Mcl-1 degradation in human HeLa cells assessed as Mcl-1 level at 10 uM after 12 hrs by Western blot analysis relative to control; format: cell-based
[19] = target: T1, Protein cereblon/Apoptosis regulator Bcl-2; test: Induction of CRBN-mediated Bcl-2 degradation in human HeLa cells assessed as relative abundance at 10 uM measured at 16 hrs by Western blot analysis (reference value: 1); format: cell-based; summary of the method: as §1
NCI-H23 = test: Cytotoxicity against human H23 cells assessed as effect on PARP cleavage at 0.3 to 10 uM incubated for 12 hrs by Western blot analysis; format: functional, cell-based
Summary of the method: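 H23 cells grown in RPMI1640 with 10% FBS at 37°C, 5% CO2, treated 12 h over a concentration gradient. Mcl-1 and PARP cleavage read by immunoblot: NP-40 lysis buffer with protease inhibitors, BCA-normalized SDS-PAGE, PVDF, ECL detection; n=3 independent samples.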

[20] = target: Protein cereblon/E3 ubiquitin-protein ligase Mdm2 (Homo sapiens) (UniProt Q00987+Q96SW2); test: Induction of CRBN-mediated MDM2 degradation in human HeLa cells at 10 uM incubated for 12 hrs by Western blot analysis; format: cell-based
Chain of Protein cereblon/E3 ubiquitin-protein ligase Mdm2 (Homo sapiens) (Q00987 whole entry, looked up): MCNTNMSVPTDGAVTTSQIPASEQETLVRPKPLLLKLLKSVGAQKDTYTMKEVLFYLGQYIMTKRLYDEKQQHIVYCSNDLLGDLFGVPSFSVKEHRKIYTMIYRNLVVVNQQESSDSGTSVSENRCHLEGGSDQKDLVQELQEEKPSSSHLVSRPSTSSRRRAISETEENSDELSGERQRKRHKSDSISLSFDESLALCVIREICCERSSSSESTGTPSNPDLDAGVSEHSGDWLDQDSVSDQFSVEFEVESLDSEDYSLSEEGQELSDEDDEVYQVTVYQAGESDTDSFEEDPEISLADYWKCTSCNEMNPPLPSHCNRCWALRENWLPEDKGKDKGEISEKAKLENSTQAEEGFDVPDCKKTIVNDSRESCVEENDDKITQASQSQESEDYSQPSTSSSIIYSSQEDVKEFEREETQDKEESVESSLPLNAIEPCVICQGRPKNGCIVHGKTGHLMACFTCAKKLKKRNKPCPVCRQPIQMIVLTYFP
Chain of Protein cereblon/E3 ubiquitin-protein ligase Mdm2 (Homo sapiens) (Q96SW2 whole entry, looked up): as the sequence (Q96SW2 whole entry, looked up) above

[21] = target: T2, Protein cereblon/Induced myeloid leukemia cell differentiation protein Mcl-1; test: Induction of CRBN-mediated Mcl-1 degradation in human HeLa cells assessed as relative abundance at 10 uM measured at 2 hrs by Western blot analysis (reference value: 1); format: cell-based; summary of the method: as §1
[22] = target: T2, Protein cereblon/Induced myeloid leukemia cell differentiation protein Mcl-1; test: Induction of CRBN-mediated Mcl-1 degradation in human HeLa cells assessed as relative abundance at 10 uM measured at 24 hrs by Western blot analysis (reference value: 1); format: cell-based; summary of the method: as §1
[23] = target: T2, Protein cereblon/Induced myeloid leukemia cell differentiation protein Mcl-1; test: Induction of CRBN-mediated Mcl-1 degradation in human HeLa cells assessed as relative abundance at 10 uM measured at 8 hrs by Western blot analysis (reference value: 1); format: cell-based; summary of the method: as §1
[24] = target: T2, Protein cereblon/Induced myeloid leukemia cell differentiation protein Mcl-1; test: Induction of CRBN-mediated Mcl-1 degradation in human HeLa cells assessed as relative abundance at 10 uM measured at 4 hrs by Western blot analysis (reference value: 1); format: cell-based; summary of the method: as §1
[25] = target: T1, Protein cereblon/Apoptosis regulator Bcl-2; test: Induction of CRBN-mediated Bcl-2 degradation in human HeLa cells assessed as relative abundance at 0.1 uM after 12 hrs by Western blot analysis (reference value: 1); format: cell-based

fold change (FC) [1]: 1.1 | fold change (FC) [2]: 0.9 | fold change (FC) [3]: 0.9 to 1 | fold change (FC) [4]: 1 | fold change (FC) [5]: 1 | fold change (FC) [6]: 0.1 | fold change (FC) [7]: 1.1 | Activity [8]: Tde | Activity [9]: Dose-dependent effect | Activity [10]: Active | Activity [11]: inactive | Activity [12]: Dose-dependent effect | fold change (FC) [13]: 0.3 | Activity [14]: inactive | Activity [15]: inactive | fold change (FC) [16]: 0.1 to 0.2 | IC50 [17]: 540 nM | Activity [18]: < 10% | fold change (FC) [19]: 1 | Activity [20]: inactive | fold change (FC) [21]: 1.1 | fold change (FC) [22]: 0.9 | fold change (FC) [23]: 0.7 | fold change (FC) [24]: 1.1 | fold change (FC) [25]: 0.9
Structure (SMILES): O=C(CCCCC(=O)NCCN1C(=O)c2cccc3c(Sc4ccc(Br)cc4)ccc(c23)C1=O)NCCCCCCNc1cccc2c1C(=O)N(C1CCC(=O)NC1=O)C2=O (stereo unspecified)
Activity (NCI-H23): Active
